For 1 molecule, IC50 results are on record in BindingDB's records for doi:10.1016/j.bmc.2008.10.024 (National Cancer Institute-Frederick, 2008).

SMILES strings stand for the structures.

This test has as its target E3 ubiquitin-protein ligase Mdm2 (Homo sapiens, UniProt Q00987). The experiment in a line: Inhibition of GST fused human Hdm2 assessed as polyubiquitylation by electrochemiluminescence assay. The gist of the method: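 Cell-free ubiquitylation. Lysate GST-Hdm2 captured on glutathione-coated wells for 1 h at RT. E1/UbcH5B were pre-charged with ubiquitin, ATP and DTT in PBS for 30 min, then added with sample for 30 min at RT. Read-out was ruthenium anti-polyubiquitin electrochemiluminescence, normalised between no-inhibitor (0%) and EDTA (100%). Tested at 100–0.02 µg/mL in quadruplicate.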

Sequence of E3 ubiquitin-protein ligase Mdm2 (Q00987 whole entry, the tested form may be a part): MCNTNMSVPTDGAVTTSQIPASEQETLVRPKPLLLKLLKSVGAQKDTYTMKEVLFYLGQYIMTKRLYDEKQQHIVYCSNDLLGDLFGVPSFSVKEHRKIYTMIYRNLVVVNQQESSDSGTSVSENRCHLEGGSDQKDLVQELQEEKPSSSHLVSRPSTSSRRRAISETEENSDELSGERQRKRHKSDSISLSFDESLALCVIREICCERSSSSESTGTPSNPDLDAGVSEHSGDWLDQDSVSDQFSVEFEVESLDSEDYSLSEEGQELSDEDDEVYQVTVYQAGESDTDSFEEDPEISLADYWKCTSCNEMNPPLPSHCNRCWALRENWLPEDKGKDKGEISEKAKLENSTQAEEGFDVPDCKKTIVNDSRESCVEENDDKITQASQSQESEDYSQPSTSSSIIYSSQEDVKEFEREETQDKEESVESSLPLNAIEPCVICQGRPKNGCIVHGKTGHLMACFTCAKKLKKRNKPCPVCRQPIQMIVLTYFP

Usually IC50 stands for the concentration that gives 50% inhibition. As to `NCCc1c2c(c3c4c(c5ccccc5nc14)C=CN3)OCS2` [Lissoclinidine B], the IC50 was 58.6 µM.
